# Screening results: PubChem BioAssay, several laboratories
# Sampled rows, rich in hits. Any-hit rate of the full collection: about 3.3%.
# ATG4B inh – blocks human ATG4B protease cleavage of LC3 substrate; Q9Y4P1; ATG4B cleavage of LC3-PLA2, NBD-HPC fluorescence, 1 h; inhibition, % at 8.33 µM; 340,000 compounds, 0.51% hits; in the data active = inhibition above about 40%
# Target sequence (Q9Y4P1 whole entry, looked up): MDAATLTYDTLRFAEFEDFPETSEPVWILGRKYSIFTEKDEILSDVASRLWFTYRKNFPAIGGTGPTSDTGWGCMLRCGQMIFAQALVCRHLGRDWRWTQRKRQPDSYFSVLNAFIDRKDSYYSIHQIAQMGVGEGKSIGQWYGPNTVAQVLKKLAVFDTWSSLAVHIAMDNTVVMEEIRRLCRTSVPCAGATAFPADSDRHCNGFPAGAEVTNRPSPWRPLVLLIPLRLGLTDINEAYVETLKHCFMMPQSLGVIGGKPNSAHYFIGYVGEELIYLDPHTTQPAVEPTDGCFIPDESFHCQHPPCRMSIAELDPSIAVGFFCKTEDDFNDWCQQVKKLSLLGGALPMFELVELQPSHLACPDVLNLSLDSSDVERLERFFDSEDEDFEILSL
# Arrestin-AP2 inh – inhibitors of human beta-arrestin and AP2 interaction; 340,000 compounds, 0.31% hits; inhibition, % at 10 µM; FITC-arrestin peptide / GST-AP2 beads, flow cytometry; AP2 beta2 appendage carries R879A mutation;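 active = inhibition above a set limit, near 3 SD of compounds lacking own fluorescence, cut at about 54% in these data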;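 note: plate controls were DMSO wells for no effect and 5 µM unlabelled arrestin peptide for full effect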
#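 System: GST-AP2 R879A glutathione beads | Also added: FITC-arrestin peptide, 50 nM | Times: 12 min plus 1 h, RT | Signal: Bead flow cytometry, FITC channel | Buffer or medium: PBS with 0.05% Tween 20 and 0.1% BSA | Read-out basis: Percent drop in bead-associated FITC signal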
# CendR NRP1 mod – alters CendR peptide binding to human NRP-1 | O14786 | 360,000 compounds, 0.85% hits | FAM-RPARPAR peptide binding to NRP-1, fluorescence polarization | inhibition, % at 25 µM;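 active = inhibition or corrected inhibition above about 18%, plus a signal ratio from 0.5 to 1.5, limit read from the data, passing the limit was not always enough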
# Granule exo inh – blocks lytic granule exocytosis; inhibition, % at 10 µM; TALL-104 LAMP-1 surface exposure, flow cytometry; cells stimulated with thapsigargin and PMA; AID 651702; 360,000 compounds, 0.66% hits;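 active = inhibition above about 55%, limit read from the data; inconclusive = no clear call, values can overlap the other calls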
# Myeloid diff 2 – myeloid differentiation induction. ER-HoxA9 myeloid progenitors, lysozyme-GFP differentiation, flow cytometry. calls only at 10 µM. 360,000 compounds, 1% hits;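 active = normalized GFP-positive differentiation at or above the plate's own cutoff, the solvent-only control mean plus 3 SD; inconclusive = no clear call, values can overlap the other calls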;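 note: cells exposed to compound for four days before flow analysis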
# ABCB6 inh MLPCN – inhibitors of human ABC transporter ABCB6 | Q9NP58 | K562-ABCB6 porphyrin accumulation, flow cytometry, 1 h; active compounds read low | fluorescence ratio to DMSO, % at 10 µM | 360,000 compounds, 0.19% hits | AID 602162;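 active = fluorescence ratio to DMSO below 75%, the collection mean minus 3 SD; inconclusive = too few cells collected in the well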;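 note: signal is porphyrin accumulated inside mitochondria; 100% equals median channel fluorescence of DMSO control wells; lower ratio means ABCB6 inhibition with less porphyrin fluorescence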
# * = called active by the depositor; i = inactive; u = inconclusive; x = no result given; + = active, no number.
SMILES,ATG4B inh,Arrestin-AP2 inh,CendR NRP1 mod,Granule exo inh,Myeloid diff 2,ABCB6 inh MLPCN
COC(=O)C(O)(c1ccc(N=Cc2ccccc2O)c(C)c1)C(F)(F)F (stereo not drawn),12.0,9.6,-5.5,2.2,i,115.0
C[N+]1=C(/C=C/Nc2ccccc2)C(C)(C)c2ccccc21,5.3,34.9,-13.9,-1.0,+,267.0
O=C1NC(=S)N(c2ccc(F)cc2)C(=O)/C1=C\c1ccoc1,85.4*,-12.4,-318.0,-3.8,i,77.0
Cc1ccc(C(=O)C2CN3CCC2CC3)cc1 (stereo not drawn),1.1,-0.3,26.0*,-1.4,i,98.0
O=C1/C(=C\c2cc3c(cc2Cl)OCO3)N2CCC1CC2,-7.7,20.9,-4.6,3.1,i,98.0
CCOC(=O)c1ccc(NC(=O)c2c(O)[nH]c(=O)[nH]c2=O)cc1,-7.1,2.1,-5.3,1.2,i,103.0
CC(C)CCNC(=O)c1c(N)n(Cc2ccc3c(c2)OCO3)c2nc3ccccc3nc12,4.1,5.0,-10.3,56.4*,i,94.0
CSCCC(c1nnnn1C1CCCC1)N1CCC2(CC1)C(=O)NCN2c1ccccc1 (stereo not drawn),x,x,21.3,-7.7,i,94.0
CN1CCCC2c3ccccc3CCC21 (stereo not drawn),x,x,-7.1,-8.0,i,99.0
CC(=O)Nc1ccc(S(=O)(=O)N2Cc3ccccc3-n3nncc3C2)cc1,x,x,-10.7,-1.9,+,103.0
CCCCc1ccc(C(=O)O)nc1,-2.8,-0.7,-6.5,4.2,+,121.0
CC(C)(C)C(=O)N1Cc2cc(-c3ccccc3)ccc2-n2nncc2C1,x,x,-13.6,2.3,i,102.0
Cc1cccc(N2C(=O)NC(=O)/C(=C\c3cccn3-c3ccc(Cl)cc3)C2=O)c1,3.8,0.6,-39.7,73.0*,i,107.0
COc1ccc2c(c1O)-c1c(OC)c(OC)cc3c1[C@H](C2)N(C)CC3,0.6,-4.5,-14.2,-1.9,i,99.0
Cc1ccc(-n2nc(C)cc2NC(=O)COc2cc(C)cc3oc(=O)c4c(c23)CCC4)cc1,-4.9,-11.6,2.6,-2.3,i,98.0
CCCCCn1c(=O)c(C(=O)Nc2cc(C)ccn2)c(O)c2ccccc21,-8.5,-15.2,-4.3,-2.6,+,97.0
Cc1nn(Cc2ccccc2)c(C)c1C(=O)OCC(=O)Nc1ccccc1SCC#N,-10.5,-3.8,-42.7,-6.2,+,222.0
C=CC[N+]1(C)C2CCC1CC(O)C2 (stereo not drawn),1.5,14.0,21.3*,-5.0,i,146.0
CCCNC(=O)N1[C@H]2CC[C@@H]1C(C(=O)OC)=C(c1ccc(OC)c(OC)c1)C2,2.5,1.6,14.7,-1.9,i,103.0
O=C(O)Cn1cc(C=C2C(=O)NC(=O)NC2=O)c2ccccc21,-5.6,5.2,-20.7,27.0,i,98.0
CC(C)c1ccc(NC(=O)N2C[C@H]3C[C@@H](C2)c2cccc(=O)n2C3)cc1,-12.4,15.3,0.6,1.7,i,96.0
COCCNC(=O)c1c(NC(=O)c2ccc(Br)o2)n(Cc2ccccc2)c2nc3ccccc3nc12,1.6,11.4,-51.8,-2.2,+,106.0
CC1CCN(C(CC(=O)c2ccccc2)C(=O)c2ccccc2)CC1 (stereo not drawn),-3.7,1.9,6.7,3.3,i,100.0
CCC(c1nnnn1C(C)(C)C)N1CCC2(CC1)C(=O)NCN2c1ccccc1 (stereo not drawn),x,x,30.2*,0.4,i,87.0
O=C(CCc1ccc(O)cc1)N1C[C@H]2C[C@@H](C1)c1cccc(=O)n1C2,3.0,-9.1,-3.8,-2.6,i,92.0
Cc1ccc(S(=O)(=O)N2Cc3ccccc3-n3nncc3C2)cc1,4.5,-4.5,-6.3,1.1,i,100.0
CC[C@@H](CO)NC(=O)[C@@H]1C=C2c3cccc4c3c(cn4C)C[C@H]2N(C)C1,-0.3,2.1,40.9*,0.5,i,101.0
CCCCn1c(O)c(/C=N/N2CCOCC2)c(=O)[nH]c1=S,0.6,31.5,-1.9,-10.1,i,106.0
Cc1ccc(N2C(=O)NC(=O)/C(=C\C=C\c3ccco3)C2=O)cc1,-8.2,6.6,-77.0,89.9*,i,100.0
O=C1NC(=O)N(c2ccc3c(c2)OCO3)C(=O)/C1=C/c1ccc(N2CCCC2)o1,-2.9,-8.8,-195.1,-9.2,+,153.0
